PLCb3 inh – PLC-beta3 (human) inhibition, primary screen; Q01970; Purified PLC-beta3, fluorogenic substrate, fluorescence; inhibition, % at 12.2 µM; 370,000 compounds, 0.18% hits; AID 720704; in the data active = inhibition above about 11%;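 also: 0% = median of compound wells on plate and 100% = full blocker control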
FID counter – fluorescent intercalator displacement, NS3 helicase counter-screen. 290,000 compounds, 0.17% hits. inhibition, % at 7.9 µM. DNA fluorescent intercalator displacement, fluorescence; in the data active = inhibition above about 37%;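 also: 0% = vehicle and 100% = reference compound; higher means more ethidium bromide displaced from hairpin DNA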
DDE Tn7 FP inh – inhibitors of Tn7 peptide binding to human fibrin DD(E); P02675; FP displacement of FITC-Tn7 peptide from fibrin DD(E); 0% = median of compound wells per plate; inhibition, % at 8.3 µM; 370,000 compounds, 0.13% hits;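 active = inhibition above the mean of compounds falling within the control limits plus 3 SD of them, cut at about 14% in these data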;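 also: 0% = plate median of compound wells and 100% = 10 µM Aha-Tn7 peptide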
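assay system = human clot-derived fibrin DD(E) complex | quantity = Fibrin-DD(E) at 2 µM final | timing = 10 min preincubation, 3 h with tracer, room temperature | signal = fluorescence polarization | measure = percent inhibition | benchmarks = high control wells with 10 µM unlabelled Aha-Tn7 peptide (full inhibition) | replicates = singlicate testing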
PLCg1 inh – blocks human PLC-gamma1 enzyme activity; inhibition, % at 12.2 µM; P19174; 370,000 compounds, 0.84% hits; purified PLC-gamma1, fluorogenic substrate, fluorescence; in the data active = inhibition above about 9.5%
Target sequence (P19174 whole entry, looked up): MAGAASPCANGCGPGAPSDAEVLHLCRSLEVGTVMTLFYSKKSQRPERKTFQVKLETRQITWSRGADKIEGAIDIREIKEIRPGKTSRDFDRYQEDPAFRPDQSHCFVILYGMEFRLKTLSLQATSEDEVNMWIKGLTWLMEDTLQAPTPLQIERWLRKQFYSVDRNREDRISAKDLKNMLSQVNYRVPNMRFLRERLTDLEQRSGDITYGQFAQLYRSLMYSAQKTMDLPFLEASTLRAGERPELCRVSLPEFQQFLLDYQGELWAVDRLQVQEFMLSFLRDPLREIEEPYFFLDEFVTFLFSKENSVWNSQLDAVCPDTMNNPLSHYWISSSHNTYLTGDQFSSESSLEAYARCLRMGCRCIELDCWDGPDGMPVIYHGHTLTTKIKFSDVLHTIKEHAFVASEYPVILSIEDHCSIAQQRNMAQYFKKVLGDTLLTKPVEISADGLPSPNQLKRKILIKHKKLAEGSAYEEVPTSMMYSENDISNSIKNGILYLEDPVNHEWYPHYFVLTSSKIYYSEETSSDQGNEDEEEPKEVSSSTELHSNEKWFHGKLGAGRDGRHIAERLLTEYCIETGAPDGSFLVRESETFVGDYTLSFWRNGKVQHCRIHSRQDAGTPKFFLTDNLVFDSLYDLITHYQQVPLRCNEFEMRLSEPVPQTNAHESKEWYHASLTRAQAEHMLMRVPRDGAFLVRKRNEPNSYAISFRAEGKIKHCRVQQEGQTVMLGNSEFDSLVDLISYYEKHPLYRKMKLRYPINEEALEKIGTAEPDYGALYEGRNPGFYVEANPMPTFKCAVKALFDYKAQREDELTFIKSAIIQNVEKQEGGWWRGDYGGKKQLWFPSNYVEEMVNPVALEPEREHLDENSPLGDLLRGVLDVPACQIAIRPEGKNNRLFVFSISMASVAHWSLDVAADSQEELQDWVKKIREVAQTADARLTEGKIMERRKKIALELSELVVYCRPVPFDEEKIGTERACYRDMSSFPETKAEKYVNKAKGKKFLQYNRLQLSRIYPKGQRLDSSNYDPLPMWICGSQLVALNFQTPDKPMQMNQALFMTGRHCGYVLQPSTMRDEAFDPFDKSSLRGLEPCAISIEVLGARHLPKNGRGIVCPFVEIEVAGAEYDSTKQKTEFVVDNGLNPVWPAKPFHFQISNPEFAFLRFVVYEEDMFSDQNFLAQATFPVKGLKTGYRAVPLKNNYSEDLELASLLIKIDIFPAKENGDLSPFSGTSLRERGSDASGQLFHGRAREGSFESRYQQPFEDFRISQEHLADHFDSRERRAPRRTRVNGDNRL
DDE Tn6 FP inh – disrupts Tn6 cyclic peptide binding to fibrin D-Dimer-E complex. P02675. Fibrin DD(E) TRITC-Tn6 fluorescence polarization displacement. inhibition, % at 8.3 µM. 370,000 compounds, 0.21% hits. AID 720509;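 active = inhibition above a per-campaign cutoff: mean of compounds within control limits plus 3 SD, cut at about 15% in these data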;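 also: 0% = median of all compound wells on the plate and 100% = blocking peptide control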
DDE Tn6 FP ctr – counter-screen hit for Tn6 peptide-fibrin DD(E) binding disruption; inhibition, % at 8.3 µM; 680 compounds, 2% hits; shares compounds with DDE Tn6 FP inh; TRITC-Tn6 fluorescence polarization displacement; 0% = median of compound wells, not DMSO;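 active = inhibition above the mean of test compounds lying between the control limits plus 3 SD of those, cut at about 14% in these data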;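 also: 0% = median of compound wells and 100% = wells with Aha-Tn7 blocking peptide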
Tn6 DDE conf – DD(E)-Tn6 binding inhibition, FP confirmation; shares compounds with DDE Tn6 FP inh; FP displacement of TRITC-Tn6 peptide from DD(E); 0% = per-plate median of test wells; inhibition, % at 8.3 µM; 680 compounds, 10% hits; AID 720631;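 active = inhibition above the mean of compounds lying within the control limits plus 3 SD, cut at about 16% in these data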;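 also: 100% = high control wells holding a competing inhibitor peptide at 10 µM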
The depositor's hits bear a star; i = inactive; · = not tested or not shown; + = active, no number. The list is not random: actives were taken first. Their share in the collection is about 1.4%.

SMILES	PLCb3 inh	FID counter	DDE Tn7 FP inh	PLCg1 inh	DDE Tn6 FP inh	DDE Tn6 FP ctr	Tn6 DDE conf
Cc1c(C)n(C)c2ccc(C(=O)NCc3cccs3)cc12	-63	-4	-6	-47	35*	2	2
O=C(NC(c1ccccc1)c1ccccc1)N1CCOCC1	4	-2	-2	2	16*	2	3
Cc1ccc(C(=O)O/N=C(\N)Cc2ccc([N+](=O)[O-])cc2)c(Cl)c1	-7	-3	11	-1	2	·	·
CCOc1cc(N2CCOCC2)c(OCC)cc1NC(=O)CSc1ccccc1C(=O)O	-9	·	-8	5	0	·	·
COc1cccc(N2CCN(Cc3ncc(-c4ccccc4)o3)CC2)c1	-9	-36	-2	-2	6	·	·
C=CCn1c(SCC(=O)O)nnc1-c1ccc(C(C)(C)C)cc1	4	-49	1	2	0	·	·
COc1ccc(-c2nc(-c3ccccn3)nc(N3CCN(C)CC3)c2C#N)cc1	-37	11	2	-30	17*	5	0
CC(C)CC(=O)NC(=S)N1CCCCCC1	5	-3	1	0	0	·	·
CCC1(C)CC(CCN(Cc2ccco2)C(C)=O)(c2ccccc2)CCO1 (configuration not stated)	0	-34	-1	1	17*	4	3
Cc1c(S(=O)(=O)N2CCN(c3cccc(Cl)c3)CC2)c(=O)n(C)c(=O)n1C	-3	-30	0	-1	-6	·	·
Cc1ccc(S(=O)(=O)N2CCN(C(=O)COC(=O)C3CCC3)CC2)cc1	-5	·	3	1	18*	11	4
O=C(Cc1ccccc1)NNC(=O)Cc1ccccc1	4	-5	6	1	0	·	·
Cc1nn(-c2ccccc2)c2c1C(c1ccc([N+](=O)[O-])cc1)C(C#N)=C(N)O2 (configuration not stated)	-2	-7	4	2	16*	0	-2
CCOc1ccc(Nc2ccc(N)c(S(=O)(=O)O)c2)cc1	-15	·	10	-6	22*	-6	-11
COc1ccc(CCNC(=O)C2CCCN(c3nc4ccccc4s3)C2)cc1OC (configuration not stated)	-5	-54	12	1	1	·	·
Cc1ccc(NC(=S)NCCc2ccc(F)cc2)c(C)c1	1	-13	1	0	4	·	·
Cc1occc1-c1nnc(SCC(=O)Nc2ccccc2)n1CCc1ccccc1	2	-34	1	3	-3	·	·
CNC(=S)N1CCN(c2ccc(OC)cc2)CC1	-2	5	7	-4	-1	·	·
CCc1nc2ccc(C(=O)NCCOc3ccc(OC)cc3)cn2c1N(C)C(=O)C1CCCCC1	0	·	7	0	16*	-1	-4
Cc1cn([C@H]2C[C@H](O)[C@@H](/C=C/C(=O)NCC(c3ccccc3)c3ccccc3)O2)c(=O)[nH]c1=O	0	·	-4	3	1	·	·
NS(=O)(=O)c1ccc(NS(=O)(=O)c2ccc(NC(=O)c3ccc(-c4ccccc4)cc3)cc2)cc1	-5	-1	5	-1	32*	0	17*
COC(=O)C[C@H]1CC[C@@H](NS(=O)(=O)c2ccccc2)[C@@H](CO)O1	-1	·	2	0	3	·	·
CCN(CC)S(=O)(=O)c1ccc(C(=O)NCc2ccc3c(c2)cc(C)n3C)cc1	-40	-40	4	-35	80*	7	-4
c1ccc2c(c1)CCN(C1=Nc3cccc4cccc1c34)C2	-357	1	-4	-285	18*	-7	63*
COn1c(-n2nc(C)cc2C)nc2ccccc2c1=O	0	-2	11	-1	-5	·	·
SMILES	PLCb3 inh	FID counter	DDE Tn7 FP inh	PLCg1 inh	DDE Tn6 FP inh	DDE Tn6 FP ctr	Tn6 DDE conf
CCN(CC)c1ccc(C(=O)c2ccccc2C(=O)O)c(O)c1	-7	-35	-2	0	15*	2	15
Cc1cc(Br)ccc1SCC(=O)OCC(=O)NCc1ccco1	-10	-12	1	-1	15*	0	-1
N#Cc1ccc(OCC(=O)N(C2CCCCC2)C2CCS(=O)(=O)C2)cc1 (configuration not stated)	-3	·	-1	1	16*	10	6
O=C(O)Cn1cc(/C=C2/SC(=O)N(CC(=O)N3CCCCCC3)C2=O)c2ccccc21	1	-15	1	-3	15*	2	-1
CC(C)NC(=O)c1onc(CSc2nc3ccccc3[nH]2)c1C(=O)NC(C)C	1	-26	-2	1	15*	4	-1
CC(=O)Nc1cccc(NC(C)=O)n1	-2	-1	9	1	12	·	·
CC(=O)Nc1ccc(C2=NN(CC#N)C(=O)SC2)cc1	4	-2	8	-1	-6	·	·
Cc1ccc2c(c1)C(=O)OC1(O)C3C4C=CC(C4)C3C(=O)N21 (configuration not stated)	-2	1	-7	-2	-10	·	·
Cc1ccc(C(=O)C2CCN(CC(=O)Nc3ccccc3C)CC2)cc1	-11	-14	4	-2	-1	·	·
COc1cccc(NC(=O)c2cc3ccccc3cc2OC)c1	-23	-13	-2	-12	15*	6	-3
C[C@H]1CCC[C@]2(O[C@H](CCO)C[C@@H](O)[C@@H]2O)O1	4	·	-1	2	3	·	·
COc1ccc2c(c1OC)c(=O)n1c3ccc(OC(C)C(=O)NCCN4CCOCC4)cc3c3ccnc2c31 (configuration not stated)	i	9	2	i	27*	-5	-5
CC(NCc1cccnc1)c1ccccc1 (configuration not stated)	-2	-5	7	-1	16*	0	3
